Measurements reported in publication PMC5569649 (Clinical Drug Investigation, 2017).
Where a name gives a salt, the structure may show the parent alone. Non-standard residues stand in square brackets, D forms with d. Residues, ends and D or L forms follow the SMILES beside them. *: point of attachment. dPhe(4-NHCONH2) = NC(=O)Nc1ccc(C[C@@H](N)C(=O)O)cc1; Dihydroorotyl(S) = O=C1C[C@@H](C(=O)*)NC(=O)N1; dPhe(4-Cl) = N[C@H](Cc1ccc(Cl)cc1)C(=O)O; Phe(4-NH2) = Nc1ccc(C[C@H](N)C(=O)O)cc1; d2Nal = N[C@H](Cc1ccc2ccccc2c1)C(=O)O; Lys(iPr) = CC(C)NCCCC[C@H](N)C(=O)O; d3Pal = N[C@H](Cc1cccnc1)C(=O)O

Tests used:
[1] = cited from earlier work
[2] = Degarelix plasma concentration; format: in vivo, healthy men
Outline: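 Single 60-min iv infusion of 2.8 mg in 5% glucose. Plasma sampled predose and at 30, 60, 90, 120, 150, 180 min, 6, 12 and 24 h after infusion start. Assay: validated solid-phase extraction with LC–MS/MS, quantification range 0.500–100 ng/mL (up to 500 ng/mL after dilution), precision and bias within 10%. Parameters from noncompartmental analysis; values below LLOQ or missing were excluded.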

[3] = tested on: human GnRH receptor; conditions: cited from earlier work
[4] = tested on: healthy men; experiment: Safety assessments; format: in vivo
Outline: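 Six-sequence crossover of iv test compound, iv placebo and oral moxifloxacin, with 7–10 day washouts. Adverse events, 12-lead ECG and vital signs were monitored throughout. Clinical chemistry, haematology and urinalysis were run by a central laboratory. Adverse event was defined as any untoward medical occurrence in a participant.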

[5] = tested on: human ether-a-go-go-related gene (hERG) channel; conditions: preclinical investigations; ref Ferring Pharmaceuticals, unpublished data; cited from earlier work
[6] = tested on: QT interval / cardiac repolarisation in healthy men; experiment: Thorough QT/QTc study, 12-lead ECG, QTcF; format: in vivo; conditions: for No. of subjects with ΔQTcF >30 ms / No. of subjects with ΔQTcF >60 ms / No. of subjects with ΔQTcF ≤30 ms / No. of subjects with QTcF >450 ms / No. of subjects with QTcF >480 ms / No. of subjects with QTcF >500 ms / No. of subjects with QTcF ≤450 ms: categorical analysis, degarelix n = 76, moxifloxacin n = 78; for No. of subjects with ΔQTcF >30 ms / No. of subjects with ΔQTcF >60 ms / No. of subjects with ΔQTcF ≤30 ms: change from baseline

Row | SMILES | Number of AEs reported ([4]; after each treatment) | No. of subjects with ΔQTcF >30 ms [6] | No. of subjects with ΔQTcF >60 ms [6] | No. of subjects with ΔQTcF ≤30 ms [6] | No. of subjects with QTcF >450 ms [6] | No. of subjects with QTcF >480 ms [6] | No. of subjects with QTcF >500 ms [6] | No. of subjects with QTcF ≤450 ms [6] | further results
1 | CC(=O)N[C@H](Cc1ccc2ccccc2c1)C(=O)N[C@H](Cc1ccc(Cl)cc1)C(=O)N[C@H](Cc1cccnc1)C(=O)N[C@@H](CO)C(=O)N[C@@H](Cc1ccc(NC(=O)[C@@H]2CC(=O)NC(=O)N2)cc1)C(=O)N[C@H](Cc1ccc(NC(N)=O)cc1)C(=O)N[C@@H](CC(C)C)C(=O)N[C@@H](CCCCNC(C)C)C(=O)N1CCC[C@H]1C(=O)N[C@H](C)C(N)=O [degarelix] (Ac-[d2Nal][dPhe(4-Cl)][d3Pal]S[Phe(4-NH2)](Dihydroorotyl(S))[dPhe(4-NHCONH2)]L[Lys(iPr)]P[dA]-NH2) | 27 | 3 (4%) n (%) | 0 n (%) | 73 (96%) n (%) | 0 n (%) | 0 n (%) | 0 n (%) | 76 (100%) n (%) | Median peak concentration ([1]; single subcutaneous administration of 240 mg, prostate cancer): 66 ng/mL; Half-life ([1]; subcutaneous administration, slow-release phase from in situ depot): several weeks; Degarelix concentration at 24 h relative to Cmax ([2]; 24 h after start of degarelix 2.8 mg iv administration): < 10%; Cmax ([2]; male, human, plasma, iv, 2.8 mg): 222 ng/mL; Median maximal degarelix plasma concentration ([2]; single dose 2.8 mg infused iv over 60 min at constant rate): approximately 220 ng/mL; Affinity and selectivity towards the human GnRH receptor [3]: high affinity and selectivity; Intensity of AEs ([4]; after degarelix treatment): mild intensity; Mean changes in placebo-corrected HR, PR and QRS durations ([4]; degarelix 2.8 mg iv): did not show any clinically relevant results; Effect on hERG channel [5]: no effect; One-sided 95% upper confidence boundaries for ΔΔQTcF at any of the nine timepoints ([6]; degarelix 2.8 mg iv over 60 min, 24-h period after start of infusion): ≤ 10 ms; Mean maximum baseline-corrected difference versus placebo in QTcF ([6]; degarelix 2.8 mg iv over 60 min, time-matched): < 4 ms; Slope of concentration-response effect on QTcF compared with placebo ([6]; repeated measures ANCOVA, 677 observations from 79 subjects): slightly negative slope
2 | COc1c(N2C[C@@H]3CCCN[C@@H]3C2)c(F)cc2c(=O)c(C(=O)O)cn(C3CC3)c12 [moxifloxacin, moxifloxacin hydrochloride] | 29 | 15 (19%) n (%) | 0 n (%) | 63 (81%) n (%) | 2 (3%) n (%) | 0 n (%) | 0 n (%) | 76 (97%) n (%) | Subjects reporting AEs ([4]; 80 subjects randomised, after each treatment): 22 (28%) n (%); QTc prolongation produced by positive control ([6]; moxifloxacin 400 mg oral): ≥ 5 ms; Lower bound of 98.3% CI for ΔΔQTcF (moxifloxacin vs placebo) ([6]; moxifloxacin 400 mg single oral dose, at 2.5, 3 and 6 h, assay sensitivity): exceeded 5 ms
